Type in all cases: cell-based
The target of experiment [1] is T1, Sodium channel protein type 9 subunit alpha (Homo sapiens, UniProt Q15858). As to the kind of experiment: Inhibition of human Nav1.7 expressed in HEK293 cells by whole cell patch clamp electrophysiology method.
Experiment [2] concerns the target T2, Sodium channel protein type 5 subunit alpha (Homo sapiens, UniProt Q14524). As to the kind of experiment: Inhibition of human Nav1.5 expressed in HEK293 cells by whole cell patch clamp electrophysiology method. The method in brief:
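Stable HEK293 line expressing human NaV1.5, recorded on the PatchXpress 7000A. Percent inhibition versus concentration was pooled from at least 10 cells, with two to three points per concentration. The pooled set was fitted with a four-parameter Hill equation to give a single IC50 curve.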

Experiment [3] concerns the target T2, Sodium channel protein type 5 subunit alpha. As to the kind of experiment: Inhibition of human Nav1.5 expressed in HEK293 cells assessed as inward peak current by ion-works quattro patch clamp electrophysiology method. An outline of the steps: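 Stable HEK293 line expressing human NaV1.5, recorded by population patch clamp on the IonWorks Quattro.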
Experiment [4] deals with T1, Sodium channel protein type 9 subunit alpha. The experiment can be described thus: Inhibition of human Nav1.7 expressed in HEK293 cells assessed as inward peak current by ion-works quattro patch clamp electrophysiology method.

Positions of bridges follow the written chain, without caps; N, C: chain ends. Non-standard residues stand in square brackets, D forms with d. Residues, ends and D or L forms follow the SMILES beside them. 1Nal = N[C@@H](Cc1cccc2ccccc12)C(=O)O; 2Pal = N[C@@H](Cc1ccccn1)C(=O)O

T2 sequence (Q14524 whole entry): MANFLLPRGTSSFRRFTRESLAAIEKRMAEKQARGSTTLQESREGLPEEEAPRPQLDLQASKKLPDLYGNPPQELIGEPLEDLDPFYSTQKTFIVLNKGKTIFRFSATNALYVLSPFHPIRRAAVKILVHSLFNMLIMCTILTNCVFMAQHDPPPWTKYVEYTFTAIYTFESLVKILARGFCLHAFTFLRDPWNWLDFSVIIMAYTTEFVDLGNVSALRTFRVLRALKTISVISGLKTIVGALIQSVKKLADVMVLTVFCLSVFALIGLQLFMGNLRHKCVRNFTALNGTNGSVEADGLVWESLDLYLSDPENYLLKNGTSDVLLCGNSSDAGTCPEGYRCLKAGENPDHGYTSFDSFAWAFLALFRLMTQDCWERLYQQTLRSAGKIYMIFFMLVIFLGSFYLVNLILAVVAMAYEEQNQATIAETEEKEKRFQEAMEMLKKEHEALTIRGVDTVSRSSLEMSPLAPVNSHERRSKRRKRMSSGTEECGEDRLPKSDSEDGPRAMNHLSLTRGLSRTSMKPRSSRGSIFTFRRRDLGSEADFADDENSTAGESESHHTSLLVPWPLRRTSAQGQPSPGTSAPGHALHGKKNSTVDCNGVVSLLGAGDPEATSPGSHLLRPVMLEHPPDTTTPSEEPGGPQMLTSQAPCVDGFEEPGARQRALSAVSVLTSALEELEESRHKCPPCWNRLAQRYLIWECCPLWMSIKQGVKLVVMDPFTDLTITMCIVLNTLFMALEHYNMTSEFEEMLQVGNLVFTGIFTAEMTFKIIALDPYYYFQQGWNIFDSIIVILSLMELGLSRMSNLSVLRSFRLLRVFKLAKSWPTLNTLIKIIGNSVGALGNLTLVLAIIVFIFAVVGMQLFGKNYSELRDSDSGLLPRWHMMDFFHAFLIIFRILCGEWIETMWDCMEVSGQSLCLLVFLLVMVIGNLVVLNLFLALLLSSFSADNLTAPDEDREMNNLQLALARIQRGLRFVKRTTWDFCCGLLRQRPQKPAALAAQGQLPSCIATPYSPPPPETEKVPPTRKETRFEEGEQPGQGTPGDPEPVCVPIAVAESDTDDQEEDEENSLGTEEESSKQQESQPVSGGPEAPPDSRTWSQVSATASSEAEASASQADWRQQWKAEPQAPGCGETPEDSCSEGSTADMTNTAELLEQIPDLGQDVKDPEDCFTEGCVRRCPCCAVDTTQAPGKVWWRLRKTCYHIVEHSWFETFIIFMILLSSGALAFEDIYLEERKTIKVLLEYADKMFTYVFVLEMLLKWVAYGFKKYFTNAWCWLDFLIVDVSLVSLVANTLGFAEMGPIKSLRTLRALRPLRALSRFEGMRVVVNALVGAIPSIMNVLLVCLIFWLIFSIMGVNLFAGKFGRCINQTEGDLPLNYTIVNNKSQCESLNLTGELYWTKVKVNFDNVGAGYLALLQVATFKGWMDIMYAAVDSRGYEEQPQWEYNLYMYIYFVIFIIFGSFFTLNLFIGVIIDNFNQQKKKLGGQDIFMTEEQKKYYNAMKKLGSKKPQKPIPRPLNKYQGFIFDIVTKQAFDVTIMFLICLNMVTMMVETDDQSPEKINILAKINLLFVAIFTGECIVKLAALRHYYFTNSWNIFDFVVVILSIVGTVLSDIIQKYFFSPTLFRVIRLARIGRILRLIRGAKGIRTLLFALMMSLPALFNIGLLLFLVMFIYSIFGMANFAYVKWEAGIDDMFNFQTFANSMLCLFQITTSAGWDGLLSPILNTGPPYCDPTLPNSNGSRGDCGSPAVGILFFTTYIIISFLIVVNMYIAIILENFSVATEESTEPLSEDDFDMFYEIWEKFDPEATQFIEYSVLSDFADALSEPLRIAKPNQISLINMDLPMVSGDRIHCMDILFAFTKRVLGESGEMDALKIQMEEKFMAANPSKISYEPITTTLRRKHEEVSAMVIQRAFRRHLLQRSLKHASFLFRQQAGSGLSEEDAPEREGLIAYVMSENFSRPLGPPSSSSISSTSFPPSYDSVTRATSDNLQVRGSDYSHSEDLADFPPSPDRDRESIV
T1 sequence (Q15858 whole entry): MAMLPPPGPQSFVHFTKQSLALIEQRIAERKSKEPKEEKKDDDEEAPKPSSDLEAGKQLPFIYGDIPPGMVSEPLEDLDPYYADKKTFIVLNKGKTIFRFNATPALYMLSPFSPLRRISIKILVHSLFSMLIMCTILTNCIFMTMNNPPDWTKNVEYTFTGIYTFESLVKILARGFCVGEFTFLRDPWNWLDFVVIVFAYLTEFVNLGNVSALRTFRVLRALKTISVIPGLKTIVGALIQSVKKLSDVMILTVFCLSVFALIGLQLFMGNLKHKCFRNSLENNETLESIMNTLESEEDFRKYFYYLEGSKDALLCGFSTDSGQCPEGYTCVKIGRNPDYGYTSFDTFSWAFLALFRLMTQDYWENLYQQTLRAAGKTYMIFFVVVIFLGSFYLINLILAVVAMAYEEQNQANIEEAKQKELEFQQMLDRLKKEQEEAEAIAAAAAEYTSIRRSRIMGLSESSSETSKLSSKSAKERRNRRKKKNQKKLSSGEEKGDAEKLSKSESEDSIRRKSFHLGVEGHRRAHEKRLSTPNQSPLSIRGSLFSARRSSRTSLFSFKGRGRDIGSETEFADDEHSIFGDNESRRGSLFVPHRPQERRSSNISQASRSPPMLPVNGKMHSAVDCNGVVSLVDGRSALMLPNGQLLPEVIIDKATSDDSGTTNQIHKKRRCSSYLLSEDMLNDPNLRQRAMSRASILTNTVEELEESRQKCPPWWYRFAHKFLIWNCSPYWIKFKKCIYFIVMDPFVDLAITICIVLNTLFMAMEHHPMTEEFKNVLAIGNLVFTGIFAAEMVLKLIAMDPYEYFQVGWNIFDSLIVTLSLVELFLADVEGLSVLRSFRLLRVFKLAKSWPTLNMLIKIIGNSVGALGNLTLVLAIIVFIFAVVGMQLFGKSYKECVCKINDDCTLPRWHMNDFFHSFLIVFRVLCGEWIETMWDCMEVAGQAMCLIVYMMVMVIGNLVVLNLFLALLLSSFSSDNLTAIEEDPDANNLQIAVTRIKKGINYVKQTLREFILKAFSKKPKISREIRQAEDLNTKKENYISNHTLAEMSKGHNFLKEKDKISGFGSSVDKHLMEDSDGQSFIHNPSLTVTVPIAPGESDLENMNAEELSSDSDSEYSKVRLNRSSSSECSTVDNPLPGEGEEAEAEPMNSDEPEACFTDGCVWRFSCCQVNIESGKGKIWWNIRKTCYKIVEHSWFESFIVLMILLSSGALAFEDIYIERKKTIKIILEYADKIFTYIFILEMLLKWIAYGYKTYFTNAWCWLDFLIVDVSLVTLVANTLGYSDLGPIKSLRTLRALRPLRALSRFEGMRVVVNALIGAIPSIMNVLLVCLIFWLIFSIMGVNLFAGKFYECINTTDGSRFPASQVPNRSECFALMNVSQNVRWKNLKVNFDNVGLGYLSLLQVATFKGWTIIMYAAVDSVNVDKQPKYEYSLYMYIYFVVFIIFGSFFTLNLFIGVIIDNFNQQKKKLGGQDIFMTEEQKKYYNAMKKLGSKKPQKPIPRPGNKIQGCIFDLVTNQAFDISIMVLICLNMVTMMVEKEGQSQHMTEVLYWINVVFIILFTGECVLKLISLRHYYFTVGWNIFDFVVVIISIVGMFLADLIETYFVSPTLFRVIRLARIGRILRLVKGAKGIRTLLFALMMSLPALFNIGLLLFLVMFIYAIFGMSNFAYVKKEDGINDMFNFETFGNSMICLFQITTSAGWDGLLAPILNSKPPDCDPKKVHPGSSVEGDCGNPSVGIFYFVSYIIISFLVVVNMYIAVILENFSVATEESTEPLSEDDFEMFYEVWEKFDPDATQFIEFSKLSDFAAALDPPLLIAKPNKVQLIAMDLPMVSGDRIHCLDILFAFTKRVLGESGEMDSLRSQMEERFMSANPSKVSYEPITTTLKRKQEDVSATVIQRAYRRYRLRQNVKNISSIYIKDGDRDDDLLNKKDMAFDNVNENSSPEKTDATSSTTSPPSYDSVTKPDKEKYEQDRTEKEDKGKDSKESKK

Consider `CC[C@H](C)[C@@H]1NC(=O)[C@@H]2CSSC[C@@H]3NC(=O)[C@H](C(C)C)NC(=O)[C@H](CC(C)C)NC(=O)[C@H](CC(N)=O)NC(=O)[C@@H]4CCCN4C(=O)[C@H](CCCNC(=N)N)NC(=O)[C@H](CSSC[C@H](NC(=O)[C@@H](N)CC(=O)O)C(=O)N[C@@H](CC(C)C)C(=O)NCC(=O)N[C@@H](Cc4ccccc4)C(=O)N[C@@H](CCSC)C(=O)N[C@@H](CCCNC(=N)N)C(=O)N[C@@H](CCCCN)C(=O)N2)NC(=O)[C@H](CSSC[C@@H](C(=O)N[C@@H](CCCCN)C(=O)N[C@@H](Cc2ccc(O)cc2)C(=O)N[C@H](C(=O)N[C@@H](Cc2cccc4ccccc24)C(N)=O)C(C)C)NC(=O)[C@H](Cc2c[nH]c4ccccc24)NC(=O)[C@H](CCCCN)NC(=O)[C@H](Cc2cnc[nH]2)NC(=O)[C@H]([C@@H](C)O)NC(=O)[C@H](CCCNC(=N)N)NC(=O)[C@H](CO)NC3=O)NC(=O)[C@H](CCCCN)NC(=O)[C@H](CC(=O)O)NC(=O)[C@H](CC(N)=O)NC(=O)[C@H](CC(=O)O)NC(=O)[C@@H]2CCCN2C1=O` (H-DCLGFMRKCIPDNDKCCRPNLVCSRTHKWCKYV[1Nal]-NH2; disulfide 2-17, 9-23, 16-30), for which the IC50 is 5 nM in experiment [1], 1800 nM in experiment [2], greater than 5000 nM in experiment [3] and 40 nM in experiment [4].

For the molecule `CC[C@H](C)[C@@H]1NC(=O)[C@@H]2CSSC[C@@H]3NC(=O)[C@H](C(C)C)NC(=O)[C@H](CC(C)C)NC(=O)[C@H](CC(N)=O)NC(=O)[C@@H]4CCCN4C(=O)[C@H](Cc4ccccn4)NC(=O)[C@H](CSSC[C@H](NC(=O)[C@@H](N)CC(=O)O)C(=O)N[C@@H](CC(C)C)C(=O)NCC(=O)N[C@@H](Cc4ccccc4)C(=O)N[C@@H](CCSC)C(=O)N[C@@H](CCCNC(=N)N)C(=O)N[C@@H](CCCCN)C(=O)N2)NC(=O)[C@H](CSSC[C@@H](C(=O)N[C@@H](CCCCN)C(=O)N[C@@H](Cc2ccc(O)cc2)C(=O)N[C@H](C(=O)N[C@@H](Cc2ccccc2)C(N)=O)C(C)C)NC(=O)[C@H](Cc2c[nH]c4ccccc24)NC(=O)[C@H](CCCCN)NC(=O)[C@H](Cc2cnc[nH]2)NC(=O)[C@H]([C@@H](C)O)NC(=O)[C@H](CCCNC(=N)N)NC(=O)[C@H](CO)NC3=O)NC(=O)[C@H](CCCCN)NC(=O)[C@H](CC(=O)O)NC(=O)[C@H](CC(N)=O)NC(=O)[C@H](CC(=O)O)NC(=O)[C@@H]2CCCN2C1=O` (H-DCLGFMRKCIPDNDKCC[2Pal]PNLVCSRTHKWCKYVF-NH2; disulfide 2-17, 9-23, 16-30), the IC50 was 4 nM in experiment [1], 13100 nM in experiment [2], greater than 5000 nM in experiment [3] and 300 nM in experiment [4].

In the case of `CC[C@H](C)[C@@H]1NC(=O)[C@@H]2CSSC[C@@H]3NC(=O)[C@H](C(C)C)NC(=O)[C@H](CC(C)C)NC(=O)[C@H](CC(N)=O)NC(=O)[C@@H]4CCCN4C(=O)[C@H](CCCNC(N)=O)NC(=O)[C@H](CSSC[C@H](NC(=O)[C@@H](N)CC(=O)O)C(=O)N[C@@H](CC(C)C)C(=O)NCC(=O)N[C@@H](Cc4ccccc4)C(=O)N[C@@H](CCSC)C(=O)N[C@@H](CCCNC(=N)N)C(=O)N[C@@H](CCCCN)C(=O)N2)NC(=O)[C@H](CSSC[C@@H](C(=O)N[C@@H](CCCCN)C(=O)N[C@@H](Cc2ccc(O)cc2)C(=O)N[C@H](C(=O)N[C@@H](Cc2ccccc2)C(N)=O)C(C)C)NC(=O)[C@H](Cc2c[nH]c4ccccc24)NC(=O)[C@H](CCCCN)NC(=O)[C@H](Cc2cnc[nH]2)NC(=O)[C@H]([C@@H](C)O)NC(=O)[C@H](CCCNC(=N)N)NC(=O)[C@H](CO)NC3=O)NC(=O)[C@H](CCCCN)NC(=O)[C@H](CC(=O)O)NC(=O)[C@H](CC(N)=O)NC(=O)[C@H](CC(=O)O)NC(=O)[C@@H]2CCCN2C1=O`, the IC50 is 1.9 nM in experiment [1], greater than 10000 nM in experiment [2], greater than 5000 nM in experiment [3] and 180 nM in experiment [4].

For the origin of these results see ChEMBL document CHEMBL3797186, “Single Residue Substitutions That Confer Voltage-Gated Sodium Ion Channel Subtype Selectivity in the NaV1.7 Inhibitory Peptide GpTx-1” (J Med Chem, 2016).
